Calls of active or inactive are those of the source. The calls are words filed in the database; no cut-off is given here.
Key:
[1] = molecular target: T1, Cytosolic phospholipase A2 (Homo sapiens) (UniProt P47712); test: Inhibition of cPLA2 from human platelets at 10 uM by RP-HPLC
T1 sequence (whole entry): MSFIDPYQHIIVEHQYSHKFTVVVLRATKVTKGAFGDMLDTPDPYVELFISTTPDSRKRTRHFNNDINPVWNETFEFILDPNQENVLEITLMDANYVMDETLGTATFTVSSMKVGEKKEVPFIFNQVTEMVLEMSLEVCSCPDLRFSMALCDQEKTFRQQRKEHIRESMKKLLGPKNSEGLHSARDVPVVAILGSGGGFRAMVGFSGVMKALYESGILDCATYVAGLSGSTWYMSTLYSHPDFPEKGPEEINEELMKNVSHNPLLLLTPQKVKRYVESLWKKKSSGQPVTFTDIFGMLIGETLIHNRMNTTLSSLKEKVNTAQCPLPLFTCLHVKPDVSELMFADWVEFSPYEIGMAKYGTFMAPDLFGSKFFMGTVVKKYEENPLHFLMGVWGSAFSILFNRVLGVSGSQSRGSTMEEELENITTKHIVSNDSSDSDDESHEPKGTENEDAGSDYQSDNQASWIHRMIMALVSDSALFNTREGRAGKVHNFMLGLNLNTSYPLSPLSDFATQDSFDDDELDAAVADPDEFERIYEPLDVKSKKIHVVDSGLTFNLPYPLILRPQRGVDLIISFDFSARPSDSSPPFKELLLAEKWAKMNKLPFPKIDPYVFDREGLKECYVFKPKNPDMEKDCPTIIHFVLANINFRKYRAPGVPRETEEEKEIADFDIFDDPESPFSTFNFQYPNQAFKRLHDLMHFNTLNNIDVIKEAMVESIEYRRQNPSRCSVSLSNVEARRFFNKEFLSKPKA
In short: (§1)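 cPLA2α purified from human platelets; substrate sonicated covesicles of SAPC 200 μM and 1,2-dioleoyl-sn-glycerol 100 μM. Reaction 60 min, stopped with acetonitrile/methanol/0.1 M EDTA-Na2 containing 4-undecyloxybenzoic acid internal standard and NDGA. Arachidonic acid released measured by RP-HPLC, UV 200 nm, after solid-phase extraction, with vs without inhibitor; max 10 μM. IC50 means of at least two independent determinations.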

[2] = molecular target: T2, Fatty-acid amide hydrolase 1 (Rattus norvegicus) (UniProt P97612); test: Inhibition of FAAH from rat brain microsomes at 10 uM by RP-HPLC
T2 sequence (whole entry): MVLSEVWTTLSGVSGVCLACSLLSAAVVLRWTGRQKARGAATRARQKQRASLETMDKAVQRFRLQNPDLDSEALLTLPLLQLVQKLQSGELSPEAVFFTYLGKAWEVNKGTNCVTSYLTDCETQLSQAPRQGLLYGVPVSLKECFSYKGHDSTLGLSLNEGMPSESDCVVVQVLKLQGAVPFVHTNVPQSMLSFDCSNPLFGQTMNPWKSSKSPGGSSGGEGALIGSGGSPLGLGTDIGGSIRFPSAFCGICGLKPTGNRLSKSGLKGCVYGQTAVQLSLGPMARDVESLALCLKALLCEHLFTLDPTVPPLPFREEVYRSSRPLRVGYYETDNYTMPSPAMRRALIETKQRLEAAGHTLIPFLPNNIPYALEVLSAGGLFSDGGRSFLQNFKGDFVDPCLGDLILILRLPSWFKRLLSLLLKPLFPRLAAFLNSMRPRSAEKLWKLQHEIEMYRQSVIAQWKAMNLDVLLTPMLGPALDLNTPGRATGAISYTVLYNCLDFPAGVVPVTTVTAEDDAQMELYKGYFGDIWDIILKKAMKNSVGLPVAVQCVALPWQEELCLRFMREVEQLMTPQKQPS
In short: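 Rat brain microsomes as FAAH source; substrate N-(2-hydroxyethyl)-4-pyren-1-ylbutanamide 100 μM solubilized with Triton X-100 0.2%. Incubated 45 min, then stopped with acetonitrile/methanol plus internal standard 6-pyren-1-ylhexanoic acid. Released 4-pyren-1-ylbutanoic acid quantified directly by RP-HPLC with fluorescence (ex 340, em 380 nm), with vs without inhibitor. Inhibitor max 10 μM; IC50 means of at least two independent determinations.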

[3] = inhibition of MAGL up to 10 uM
In short: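 MAGL set up like the FAAH assay, using pyrene-labelled substrate 1,3-dihydroxypropan-2-yl 4-pyren-1-ylbutanoate; product measured by RP-HPLC with fluorescence detection; highest test concentration 10 μM.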

[4] = molecular target: T3, Fatty-acid amide hydrolase 1 (Rattus norvegicus, UniProt P97612); test: Inhibition of FAAH from rat brain microsomes by RP-HPLC
T3 sequence (P97612 whole entry): T2 sequence (whole entry)

[5] = molecular target: T4, Cytosolic phospholipase A2 (Homo sapiens, UniProt P47712); test: Inhibition of cPLA2 from human platelets by RP-HPLC; in short: as §1
T4 sequence (P47712 whole entry): T1 sequence (whole entry)

SMILES	inhibition [1]	inhibition [2]	inhibition [3]	IC50 [4] [µM]	IC50 [5] [µM]
CCCCCCCCc1ccc(OCC(=O)Cn2c(C(=O)O)cc3ccccc32)cc1	inactive	inactive	inactive		
CCCCCCCCc1ccc(OCC(=O)Cn2ncc3cc(C(=O)O)ccc32)cc1			inactive	0.16	
CCCCCCCCc1ccc(OCC(=O)Cn2cnc(C(=O)O)c2)cc1			inactive	1.9	5.3
CCCCCCCCc1ccc(OCC(=O)Cn2ccc3ccccc32)cc1	inactive	inactive	inactive		
CCCCCCCCc1ccc(OCC(=O)Cn2nnc3cc(C(=O)O)ccc32)cc1			inactive	0.14	
CCCCCCCCc1ccc(OCC(=O)Cn2ccc3cc(C(=O)OC)ccc32)cc1		inactive	inactive		> 10
CCCCCCCCc1ccc(OCC(=O)Cn2cc(C(C)(C)C)c3cc(C(=O)O)ccc32)cc1		inactive	inactive		
CCCCCCCCc1ccc(OCC(=O)Cn2ccc3ccc(C(=O)O)cc32)cc1		inactive	inactive		
CCCCCCCCc1ccc(OCC(=O)Cn2cc(C(C)=O)c3cc(C(=O)O)ccc32)cc1		inactive	inactive		0.012
CCCCCCCCc1ccc(OCC(=O)Cn2cnc3cc(C(=O)O)ccc32)cc1			inactive	0.61	
CCCCCCCCc1ccc(OCC(=O)Cn2cc(C(=O)O)c3ccccc32)cc1		inactive	inactive		> 10
CCCCCCCCc1ccc(OCC(=O)Cn2cccc2)cc1	inactive	inactive	inactive		
CCCCCCCCc1ccc(OCC(=O)Cn2ncc3ccc(C(=O)O)cc32)cc1		23%	inactive	> 10	
CCCCCCCCc1ccc(OCC(=O)Cn2ncc3ccccc32)cc1	inactive		inactive	5	
CCCCCCCCc1ccc(OCC(=O)Cn2ccc(C(=O)O)c2)cc1			inactive	3.6	5
CCCCCCCCc1ccc(OCC(=O)Cn2cccn2)cc1	43%		inactive	2	> 10
CCCCCCCCc1ccc(OCC(=O)Cn2cccc2C(=O)O)cc1	inactive	inactive	inactive		
CCCCCCCCc1ccc(OCC(=O)Cn2ccc3cc(C#N)ccc32)cc1		42%	inactive	> 10	> 10
CCCCCCCCc1ccc(OCC(=O)Cn2ccc3c(C(=O)O)cccc32)cc1		40%	inactive	> 10	> 10
CCCCC/C=C\C/C=C\C/C=C\C/C=C\CCCC(=O)C(F)(F)F [ARACHIDONYL TRIFLUOROMETHYLKETONE]			inactive	3.7	
CCCCCCCCc1ccc(OCC(=O)Cn2cnc3ccc(C(=O)O)cc32)cc1			inactive	3.1	
CCCCCCCCc1ccc(OCC(=O)Cn2cc(C(=O)O)cn2)cc1			inactive	0.11	1.8

SMILES	inhibition [1]	inhibition [2]	inhibition [3]	IC50 [4] [µM]	IC50 [5] [µM]
CCCCCCCCc1ccc(OCC(=O)Cn2ccc3cc(Cl)ccc32)cc1	inactive	inactive	inactive		
CCCCCCCCc1ccc(OCC(=O)Cn2ccc3cc(OC)ccc32)cc1	inactive	22%	inactive	> 10	
CCCCCCCCc1ccc(OCC(=O)Cn2ccnc2)cc1			inactive	0.76	0.5
CCCCCCCCc1ccc(OCC(=O)Cn2cncc2C(=O)O)cc1	18%	inactive	inactive		> 10
CCCCCCCCc1ccc(OCC(=O)Cn2nnc3ccccc32)cc1			inactive	0.047	2.2
CCCCCCCCc1ccc(OCC(=O)Cn2cnc3ccccc32)cc1	36%		inactive	1	> 10
CCCCCCCCc1ccc(OCC(=O)Cn2cc(C=O)c3cc(C(=O)O)ccc32)cc1		inactive	inactive		
CC(C)CN(Cc1ccccc1-c1ccccc1)[C@@H]1C[C@@H](CNC(=O)/C=C/c2ccc(/C=C3\SC(=O)NC3=O)cc2)N(C(=O)c2ccccc2C(=O)c2ccc(F)cc2F)C1		inactive			0.031
CCCCCCCCCCOc1ccc(OCC(=O)COc2ccc(C(=O)O)cc2)cc1			inactive	0.059	
O=C(CCCCCc1ccccc1)c1nc2ncccc2o1	inactive			0.009	
CCCCCCCCc1ccc(OCC(=O)Cn2ccc3cc(C(=O)O)ccc32)cc1			inactive	2.8	
CCCCCCCCc1ccc(OCC(=O)Cn2ccc3cc(C(N)=O)ccc32)cc1			inactive	6.4	
CCCCCCCCc1ccc(OCC(=O)Cn2ccc(C(=O)O)n2)cc1		39%	inactive	> 10	8.2
CCCCCCCCc1ccc(OCC(=O)Cn2cc(C(=O)O)c3cc(C(=O)O)ccc32)cc1		inactive	inactive		
NC(=O)c1cccc(-c2cccc(OC(=O)NC3CCCCC3)c2)c1	inactive				
CCCCCCCCc1ccc(OCC(=O)Cn2cc(Cl)c3cc(C(=O)O)ccc32)cc1		inactive	inactive		
CCCCCCCCc1ccc(OCC(=O)Cn2cc(C(=O)OC)c3cc(C(=O)O)ccc32)cc1		inactive	inactive		
CCCCCCCCc1ccc(OCC(=O)Cn2ccc3cc(C)ccc32)cc1	inactive	inactive	inactive		
CCCCCCCCc1ccc(OCC(=O)Cn2cc(C#N)c3cc(C(=O)O)ccc32)cc1		inactive	inactive		
CCCCCCCCc1ccc(OCC(=O)Cn2nccc2C(=O)O)cc1	21%	inactive	inactive		> 10
CCCCCCCCc1ccc(OCC(=O)Cn2nnc3ccc(C(=O)O)cc32)cc1			inactive	0.2	
CCCCCCCCc1ccc(OCC(=O)Cn2ccc3cc(C=O)ccc32)cc1		45%	inactive	> 10	
